Assay results: ChEMBL document CHEMBL1127054, “3-Aryl-2-(3'-substituted-1',2',4'-oxadiazol-5'-yl)tropane analogues of cocaine: affinities at the cocaine binding site at the dopamine, serotonin, and norepinephrine transporters” (J Med Chem, 1993)

Tests used:
[1] = target: Norepinephrine transporter (Rattus norvegicus, UniProt Q9WTR4); assay: Binding affinity towards norepinephrine transporter by displacement of [3H]nisoxetine radioligand from rat brain
[2] = target: Sodium-dependent serotonin transporter (Rattus norvegicus, UniProt P31652); assay: Binding affinity towards serotonin transporter by displacement of [3H]- paroxetine radioligand from rat brain
Summary of the method: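 Midbrain tissue (1.5 mg original wet weight) with 0.2 nM [3H]paroxetine in 50 mM Tris, 120 mM NaCl, 5 mM KCl, pH 7.4, for 90 min at room temperature; nonspecific binding defined with 1 μM citalopram. Terminated by filtration through polyethylenimine-soaked GF/B filters with ice-cold buffer washes. Mean ± SE of four triplicate experiments.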

[3] = target: Sodium-dependent dopamine transporter (Rattus norvegicus, UniProt P23977); assay: Binding affinity towards Dopamine transporter by displacement of [3H]WIN-35428 radioligand from rat brain
[4] = target: Monoamine transporters; Norepininephrine & dopamine (Rattus norvegicus) (UniProt P23977+Q9WTR4); assay: Ratio between norepinephrine and Dopamine transporter; format: protein assay
[5] = target: Monoamine transporters; serotonin & dopamine (Rattus norvegicus) (UniProt P31652+P23977); assay: Ratio between serotonin transporter and Dopamine transporter; format: protein assay
Chain of Monoamine transporters; serotonin & dopamine (Rattus norvegicus) (P23977 whole entry, looked up): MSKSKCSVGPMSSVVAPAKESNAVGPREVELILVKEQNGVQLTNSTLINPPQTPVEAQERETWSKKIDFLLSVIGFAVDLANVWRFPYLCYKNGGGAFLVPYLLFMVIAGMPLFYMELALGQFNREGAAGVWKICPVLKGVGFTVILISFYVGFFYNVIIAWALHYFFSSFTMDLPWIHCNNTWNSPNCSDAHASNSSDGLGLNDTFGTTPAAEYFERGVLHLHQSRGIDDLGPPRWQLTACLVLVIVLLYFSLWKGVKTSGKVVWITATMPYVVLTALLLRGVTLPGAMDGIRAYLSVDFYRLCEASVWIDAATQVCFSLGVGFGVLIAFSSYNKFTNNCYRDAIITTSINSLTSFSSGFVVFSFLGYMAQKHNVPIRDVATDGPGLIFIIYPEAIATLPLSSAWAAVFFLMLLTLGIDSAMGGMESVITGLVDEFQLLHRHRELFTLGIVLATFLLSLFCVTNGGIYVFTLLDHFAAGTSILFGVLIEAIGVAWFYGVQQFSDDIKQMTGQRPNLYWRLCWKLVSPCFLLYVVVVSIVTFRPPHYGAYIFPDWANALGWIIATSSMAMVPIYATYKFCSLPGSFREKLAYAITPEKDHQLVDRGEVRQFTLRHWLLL
Chain of Monoamine transporters; serotonin & dopamine (Rattus norvegicus) (P31652 whole entry, looked up): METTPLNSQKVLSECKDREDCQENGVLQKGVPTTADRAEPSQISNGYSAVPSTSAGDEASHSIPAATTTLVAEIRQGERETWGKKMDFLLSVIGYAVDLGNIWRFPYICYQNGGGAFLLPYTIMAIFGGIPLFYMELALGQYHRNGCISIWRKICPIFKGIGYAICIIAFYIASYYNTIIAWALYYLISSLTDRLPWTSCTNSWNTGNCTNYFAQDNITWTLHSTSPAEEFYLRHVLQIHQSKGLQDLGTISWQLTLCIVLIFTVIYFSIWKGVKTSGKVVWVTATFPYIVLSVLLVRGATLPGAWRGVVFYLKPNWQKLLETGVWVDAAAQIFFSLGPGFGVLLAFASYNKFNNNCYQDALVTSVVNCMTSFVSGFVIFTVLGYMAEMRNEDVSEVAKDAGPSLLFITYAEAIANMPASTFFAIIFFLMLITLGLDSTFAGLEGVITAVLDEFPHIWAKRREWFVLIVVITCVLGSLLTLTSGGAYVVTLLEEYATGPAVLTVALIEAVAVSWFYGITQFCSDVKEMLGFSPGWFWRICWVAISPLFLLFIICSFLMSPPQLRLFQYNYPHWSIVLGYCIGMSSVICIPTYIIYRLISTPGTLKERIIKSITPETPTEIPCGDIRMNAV

Chain of Sodium-dependent serotonin transporter (P31652 whole entry): as the sequence (P31652 whole entry, looked up) above
Chain of Norepinephrine transporter (Q9WTR4 whole entry): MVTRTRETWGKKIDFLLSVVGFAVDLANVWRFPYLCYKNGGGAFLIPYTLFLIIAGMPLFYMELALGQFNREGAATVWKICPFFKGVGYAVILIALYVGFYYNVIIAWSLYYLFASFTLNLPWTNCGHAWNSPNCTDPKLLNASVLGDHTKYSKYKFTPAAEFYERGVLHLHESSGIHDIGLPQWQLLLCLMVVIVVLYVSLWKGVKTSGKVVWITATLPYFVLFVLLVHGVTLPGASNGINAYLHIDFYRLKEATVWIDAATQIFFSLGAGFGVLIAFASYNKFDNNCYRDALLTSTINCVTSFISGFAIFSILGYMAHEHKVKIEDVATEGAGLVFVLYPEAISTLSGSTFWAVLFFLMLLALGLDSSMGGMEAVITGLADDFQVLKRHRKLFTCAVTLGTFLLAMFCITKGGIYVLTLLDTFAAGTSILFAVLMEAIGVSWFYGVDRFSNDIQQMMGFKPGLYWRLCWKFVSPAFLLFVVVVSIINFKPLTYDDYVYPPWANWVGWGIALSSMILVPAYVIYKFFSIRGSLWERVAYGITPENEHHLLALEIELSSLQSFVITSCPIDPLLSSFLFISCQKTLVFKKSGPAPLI
Chain of Sodium-dependent dopamine transporter (P23977 whole entry): as the sequence (P23977 whole entry, looked up) above

Compound | IC50 [1] | IC50 [2] | IC50 [3] | Ratio [4] | Ratio [5]
Cc1noc(C2C3CC[C@H](C[C@@H]2c2ccccc2)N3C)n1 (stereo in doubt; 5a) [listing 1 of 2 here] | 7880 nM | 3830 nM | 100 nM |  | 
Cc1noc(C2C3CC[C@H](C[C@@H]2c2ccccc2)N3C)n1 (stereo in doubt; 5a) [listing 2 of 2 here] |  |  |  | 79 | 38
Cc1noc(C2C3CC[C@H](C[C@@H]2c2ccccc2)N3C)n1 (stereo in doubt; 7) [listing 1 of 2 here] |  |  |  | 176 | 144
CN1C2CCC1C(C(=O)Oc1ccccc1)C(c1ccc(Cl)cc1)C2 (centres undefined) | 2960 nM |  | 1.99 nM | 1490 | 
COC(=O)[C@@H]1C2CC[C@H](C[C@@H]1c1ccccc1)N2C | 920 nM |  |  |  | 
Cc1noc(C2C3CC[C@H](C[C@@H]2c2ccccc2)N3C)n1 (stereo in doubt; 8) [listing 1 of 2 here] |  |  |  | 42 | 243
CN1C2CC[C@@H]1C[C@H](c1ccc(Cl)cc1)C2c1nc(-c2ccc(Cl)cc2)no1 (some centres undefined) | 4070 nM | 404 nM | 4.06 nM | 1000 | 100
Cc1ccc([C@H]2C[C@H]3CCC(C2C(=O)Oc2ccccc2)N3C)cc1 (some centres undefined) | 5830 nM | 24500 nM | 3.27 nM | 1780 | 
Cc1noc(C2C3CC[C@H](C[C@@H]2c2ccccc2)N3C)n1 (stereo in doubt; 6) [listing 1 of 2 here] |  |  |  | 69 | 32
CN1C2CC[C@@H]1C[C@H](c1ccc(Cl)cc1)C2c1nc(-c2ccc(Br)cc2)no1 (some centres undefined) | 1830 nM | 106 nM | 3.44 nM | 532 | 31
Cc1noc(C2C3CC[C@H](C[C@@H]2c2ccc(Cl)cc2)N3C)n1 (some centres undefined) | 363 nM | 2580 nM |  |  | 
CC(C)c1noc(C2C3CC[C@H](C[C@@H]2c2ccc(Cl)cc2)N3C)n1 (some centres undefined) | 135 nM | 3460 nM | 6 nM | 23 | 577
Cc1noc(C2C3CC[C@H](C[C@@H]2c2ccccc2)N3C)n1 (stereo in doubt; 7) [listing 2 of 2 here] | 35800 nM | 29400 nM | 204 nM |  | 
Cc1ccc([C@H]2C[C@H]3CCC(C2c2nc(-c4ccccc4)no2)N3C)cc1 (some centres undefined) | 60 nM | 1070 nM | 2.33 nM | 26 | 459
Cc1noc(C2C3CC[C@H](C[C@@H]2c2ccccc2)N3C)n1 (stereo in doubt; 8) [listing 2 of 2 here] | 6990 nM | 40600 nM | 167 nM |  | 
CC(C)OC(=O)C1C2CC[C@H](C[C@@H]1c1ccc(Cl)cc1)N2C (some centres undefined) | 778 nM | 1400 nM | 1.41 nM | 551 | 
CN1C2CC[C@@H]1C[C@H](c1ccc(Cl)cc1)C2c1nc(-c2ccccc2)no1 (some centres undefined) | 245 nM | 195 nM | 1.62 nM | 151 | 120
Cc1noc(C2C3CC[C@H](C[C@@H]2c2ccccc2)N3C)n1 (stereo in doubt; 6) [listing 2 of 2 here] | 71000 nM | 33100 nM | 1030 nM |  | 
COc1ccc(-c2noc(C3C4CC[C@H](C[C@@H]3c3ccc(Cl)cc3)N4C)n2)cc1 (some centres undefined) | 835 nM | 337 nM | 1.81 nM | 461 | 186
